Laboratory results as given in ChEMBL document CHEMBL1148331, “Aziridinyldinitrobenzamides: synthesis and structure-activity relationships for activation by E. coli nitroreductase” (J Med Chem, 2004).
In brackets after ≈: the same amount, converted by molar mass.

Experiments:
[1] = Solubility in culture medium; format: physicochemical
In short: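 Solubility limit (mM) determined in cell culture medium.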

[2] = Partition coefficient (logP); format: physicochemical; conditions: octanol/water
In short: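 Partition measured between n-octanol and water.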

EMT6 [3] = assay: Growth inhibitory potency against NTR-Transfected (nitroreductase) mouse mammary cell line known as EMT6-NTRpuro cell line; format: functional, cell-based
In short: (§1)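 Log-phase cells were seeded in αMEM with 5% FBS at 50–800 cells/well and grown for 18 h. Prodrug was added from DMSO stock diluted in medium and left for 18 h, then washed out. Regrowth lasted 3 days for V79 and EMT6 lines and 4 days for WiDr and Skov3 lines. Cell density was read by sulforhodamine B staining. IC50 was interpolated as 50% of control absorbance on the same plate. Ratio = IC50 of parental (NTR-ve) line / IC50 of NTR-transfected line.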

WiDr-NTR = assay: Growth inhibitory potency against NTR-Transfected (nitroreductase) human colon cell line known as WiDr-NTRneo cell line; format: functional, cell-based; in short: as §1
V79 [4] = assay: Growth inhibitory potency against NTR-Transfected (nitroreductase) chinese hamster fibroblast known as V79-NTRpuro cell line; format: functional, cell-based; conditions: Cricetulus griseus; in short: as §1
[5] = Ratio of growth inhibition of NTR-transfected human colon cell line to that of parental cell line (IC50 (NTR-)/IC50 (NTR+); format: functional; in short: as §1
SK-OV-3 [6] = assay: Ratio of growth inhibition of NTR-transfected human ovarian cell line to that of parental cell line (IC50 (NTR-)/IC50 (NTR+); format: functional; in short: as §1
EMT6 [7] = assay: Ratio of growth inhibition of NTR-transfected mouse mammary cell line to that of parental cell line (IC50 (NTR-)/IC50 (NTR+); format: functional; in short: as §1
SK-OV-3 [8] = assay: Growth inhibitory potency against NTR-Transfected (nitroreductase) human ovarian cell line known as SKOV3-NTR neo cell line; format: functional, cell-based; in short: as §1
V79 [9] = assay: Effective concentration of 10% cell survival for activators in V79 MCL (multicellular layer) cocultures; format: functional, Cricetulus griseus
In short: (§2)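 V79 multicellular layers were grown on collagen-coated microporous inserts for 3 days, stirred, under 5% CO2/air. Cocultures held 3% V79-NTRpuro activators and 97% V79oua targets; the other layers held targets only. Layers were exposed to prodrug over a concentration range for 5 h at 37 °C under 5% CO2/95% O2. Cells were then plated clonogenically in 1 mM ouabain (targets) or 15 µM puromycin (activators). After 6 days, colonies of more than 50 cells were counted and the concentration giving 10% survival was taken.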

V79 [10] = assay: Effective concentration of 10% cell survival for targets in V79 MCL (multicellular layer) grown from targets; format: functional, Cricetulus griseus; in short: as §2
V79 [11] = assay: Effective concentration of 10% cell survival for targets in V79 MCL (multicellular layer) cocultures; format: functional, Cricetulus griseus; in short: as §2
Mus musculus [12] = assay: In vivo activity against WiDr-nitroreductase tumors in mice at a dose of 178 (umol/kg); 1/7; format: functional
Mus musculus [13] = assay: In vivo activity against WiDr-nitroreductase tumors in mice at a dose of 178 (umol/kg); 2/7; format: functional
Mus musculus [14] = assay: In vivo median growth delay against CD-1 nude mice bearing WiDr-nitroreductase tumors at a dose 178 (umol/kg); format: functional
Mus musculus [15] = assay: In vivo activity against WiDr-nitroreductase tumors in mice at a dose of 750 (umol/kg); 0/7; format: functional
Mus musculus [16] = assay: In vivo activity against WiDr-nitroreductase tumors in mice at a dose of 750 (umol/kg); 1/7; format: functional
Mus musculus [17] = assay: In vivo median growth delay against CD-1 nude mice bearing WiDr-nitroreductase tumors at a dose 750 (umol/kg); format: functional
Mus musculus [18] = assay: In vivo activity against WiDr-nitroreductase tumors in mice at a dose of 200 (umol/kg); 31/53; format: functional
Mus musculus [19] = assay: In vivo activity against WiDr-nitroreductase tumors in mice at a dose of 200 (umol/kg); 12/53; format: functional
Mus musculus [20] = assay: In vivo median growth delay against CD-1 nude mice bearing WiDr-nitroreductase tumors at a dose 200 (umol/kg); format: functional
WiDr [21] = assay: Effective concentration of 10% cell survival for targets in WiDr MCL (multicellular layer) grown from targets; format: functional, Homo sapiens
In short: (§3)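 WiDr multicellular layers were grown on collagen-coated inserts for 6 days. Cocultures held 10% WiDr-NTRneo activators and 90% WiDr targets; the other layers held targets only. Layers were exposed to prodrug over a range of concentrations for 5 h at 37 °C, stirred, under 5% CO2/95% O2. Cells were plated clonogenically, with activators selected in 0.3 mg/mL G418. After 14 days, colonies of more than 50 cells were counted and the concentration giving 10% survival was derived.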

WiDr [22] = assay: Effective concentration of 10% cell survival for targets in WiDr MCL (multicellular layer) cocultures; format: functional, Homo sapiens; in short: as §3
WiDr [23] = assay: Effective concentration of 10% cell survival for activators in WiDr MCL (multicellular layer) cocultures; format: functional, Homo sapiens; in short: as §3

SMILES	solubility [1]	logP ([2]; read-out: logP)	IC50 (EMT6 [3])	IC50 (WiDr-NTR)	IC50 (V79 [4])	Ratio [5]	Ratio (SK-OV-3 [6])	Ratio (EMT6 [7])	IC50 (SK-OV-3 [8])	further results
O=C(NCCn1ccnc1)c1cc(N2CC2)c([N+](=O)[O-])cc1[N+](=O)[O-]	1100 µM (≈ 381 µg/mL)	-0.48	0.29 µM	1.1 µM	0.31 µM	41.5	105	278	0.58 µM	
CC(=O)CCNC(=O)c1cc(N2CC2)c([N+](=O)[O-])cc1[N+](=O)[O-]	800 µM (≈ 258 µg/mL)	0.56	0.31 µM	2.6 µM	0.33 µM	63.6	270	1520	2.5 µM	Ac (V79 [9]): 20 µM; T (V79 [10]): 1900 µM; Tc (V79 [11]): 200 µM
CS(=O)(=O)c1cc([N+](=O)[O-])c(C(N)=O)cc1N1CC1	780 µM (≈ 223 µg/mL)	-0.3	11 µM	22 µM	40 µM	10	19	25	21.8 µM	
NC(=O)c1ccc([N+](=O)[O-])c(N2CC2)c1	430 µM (≈ 89.1 µg/mL)	0.47	41.4 µM	62.4 µM	61.5 µM	1.6	1.6	2.8	61 µM	
CS(=O)(=O)c1cc([N+](=O)[O-])c(N2CC2)cc1C(=O)NCC(O)CO (configuration not stated)	4150 µM (≈ 1490 µg/mL)	-0.96	84.5 µM	281 µM	132 µM	10	26	32	160 µM	
CS(=O)(=O)c1cc([N+](=O)[O-])c(N2CC2)cc1C(N)=O	880 µM (≈ 251 µg/mL)	-0.41	3.6 µM	26 µM	8.8 µM	33	160	125	6.3 µM	Cures (Mus musculus [12]): 1; Deaths (Mus musculus [13]): 2; Growth delay (Mus musculus [14]): 17 days
NC(=O)c1cc(N2CC2)ccc1[N+](=O)[O-]	3400 µM (≈ 704 µg/mL)	0.7	67 µM	89 µM	81 µM					
NC(=O)c1c([N+](=O)[O-])ccc(N2CC2)c1[N+](=O)[O-]	2700 µM (≈ 681 µg/mL)	-0.17	27 µM	58.2 µM	135 µM	5.9	9.6	9.2	65.8 µM	
O=C(NCCCN1CCOCC1)c1cc(N2CC2)c([N+](=O)[O-])cc1[N+](=O)[O-]	1600 µM (≈ 607 µg/mL)	-1.05	0.04 µM	0.24 µM	0.048 µM	122	732	3310	0.15 µM	
O=C(NCCCCN1CCOCC1)c1cc(N2CC2)c([N+](=O)[O-])cc1[N+](=O)[O-]	5600 µM (≈ 2200 µg/mL)	-0.48	0.06 µM	0.31 µM	0.21 µM	93	513	12170	0.3 µM	
NC(=O)c1cc([N+](=O)[O-])cc([N+](=O)[O-])c1N1CC1	1300 µM (≈ 328 µg/mL)	0.34	1.3 µM	13 µM	1.2 µM	85	281	627	6.1 µM	Deaths (Mus musculus [15]): 0; Cures (Mus musculus [16]): 1; Growth delay (Mus musculus [17]): 47 days; Ac (V79 [9]): 450 µM; T (V79 [10]): >2000 µM; Tc (V79 [11]): >2000 µM
NC(=O)c1cc([N+](=O)[O-])c(N2CC2)c([N+](=O)[O-])c1	40 µM (≈ 10.1 µg/mL)	0.59	> 20 µM	> 20 µM	> 20 µM				> 20 µM	
CN(CCN1CCOCC1)C(=O)c1cc(N2CC2)c([N+](=O)[O-])cc1[N+](=O)[O-]	3300 µM (≈ 1250 µg/mL)	-0.26	1.8 µM	8.1 µM	1.8 µM	21	46	309	13 µM	
NC(=O)c1cc(N2CC2)c([N+](=O)[O-])cc1[N+](=O)[O-] [TRETAZICAR]				1.14 µM		51.1	317	947	0.64 µM	logP [2]: 0.14; Cures (Mus musculus [18]): 31; Deaths (Mus musculus [19]): 12; Growth delay (Mus musculus [20]): >87 days; Ac (V79 [9]): 23 µM; T (WiDr [21]): 513 µM; Tc (WiDr [22]): 252 µM; Ac (WiDr [23]): 33 µM; T (V79 [10]): 1400 µM; Tc (V79 [11]): 173 µM
